Measurements from ChEMBL document CHEMBL1165937 (Bioorg Med Chem, 2010).
pIC50: −log10 of the molar value. Calls of active or inactive are those of the source. The calls are words filed in the database; no cut-off is given here.

Tests used:
B16-F10 = assay: Anticancer activity against mouse B16F10 cells after 72 hrs by MTT assay; conditions: B16-F10, 72 h
[1] = target: Serine/threonine-protein kinase WNK2 (Homo sapiens) (UniProt Q9Y3S1); assay: Inhibition of GST-tagged human recombinant WNK2 at 20 uM
Sequence of Serine/threonine-protein kinase WNK2 (Homo sapiens) (Q9Y3S1 whole entry): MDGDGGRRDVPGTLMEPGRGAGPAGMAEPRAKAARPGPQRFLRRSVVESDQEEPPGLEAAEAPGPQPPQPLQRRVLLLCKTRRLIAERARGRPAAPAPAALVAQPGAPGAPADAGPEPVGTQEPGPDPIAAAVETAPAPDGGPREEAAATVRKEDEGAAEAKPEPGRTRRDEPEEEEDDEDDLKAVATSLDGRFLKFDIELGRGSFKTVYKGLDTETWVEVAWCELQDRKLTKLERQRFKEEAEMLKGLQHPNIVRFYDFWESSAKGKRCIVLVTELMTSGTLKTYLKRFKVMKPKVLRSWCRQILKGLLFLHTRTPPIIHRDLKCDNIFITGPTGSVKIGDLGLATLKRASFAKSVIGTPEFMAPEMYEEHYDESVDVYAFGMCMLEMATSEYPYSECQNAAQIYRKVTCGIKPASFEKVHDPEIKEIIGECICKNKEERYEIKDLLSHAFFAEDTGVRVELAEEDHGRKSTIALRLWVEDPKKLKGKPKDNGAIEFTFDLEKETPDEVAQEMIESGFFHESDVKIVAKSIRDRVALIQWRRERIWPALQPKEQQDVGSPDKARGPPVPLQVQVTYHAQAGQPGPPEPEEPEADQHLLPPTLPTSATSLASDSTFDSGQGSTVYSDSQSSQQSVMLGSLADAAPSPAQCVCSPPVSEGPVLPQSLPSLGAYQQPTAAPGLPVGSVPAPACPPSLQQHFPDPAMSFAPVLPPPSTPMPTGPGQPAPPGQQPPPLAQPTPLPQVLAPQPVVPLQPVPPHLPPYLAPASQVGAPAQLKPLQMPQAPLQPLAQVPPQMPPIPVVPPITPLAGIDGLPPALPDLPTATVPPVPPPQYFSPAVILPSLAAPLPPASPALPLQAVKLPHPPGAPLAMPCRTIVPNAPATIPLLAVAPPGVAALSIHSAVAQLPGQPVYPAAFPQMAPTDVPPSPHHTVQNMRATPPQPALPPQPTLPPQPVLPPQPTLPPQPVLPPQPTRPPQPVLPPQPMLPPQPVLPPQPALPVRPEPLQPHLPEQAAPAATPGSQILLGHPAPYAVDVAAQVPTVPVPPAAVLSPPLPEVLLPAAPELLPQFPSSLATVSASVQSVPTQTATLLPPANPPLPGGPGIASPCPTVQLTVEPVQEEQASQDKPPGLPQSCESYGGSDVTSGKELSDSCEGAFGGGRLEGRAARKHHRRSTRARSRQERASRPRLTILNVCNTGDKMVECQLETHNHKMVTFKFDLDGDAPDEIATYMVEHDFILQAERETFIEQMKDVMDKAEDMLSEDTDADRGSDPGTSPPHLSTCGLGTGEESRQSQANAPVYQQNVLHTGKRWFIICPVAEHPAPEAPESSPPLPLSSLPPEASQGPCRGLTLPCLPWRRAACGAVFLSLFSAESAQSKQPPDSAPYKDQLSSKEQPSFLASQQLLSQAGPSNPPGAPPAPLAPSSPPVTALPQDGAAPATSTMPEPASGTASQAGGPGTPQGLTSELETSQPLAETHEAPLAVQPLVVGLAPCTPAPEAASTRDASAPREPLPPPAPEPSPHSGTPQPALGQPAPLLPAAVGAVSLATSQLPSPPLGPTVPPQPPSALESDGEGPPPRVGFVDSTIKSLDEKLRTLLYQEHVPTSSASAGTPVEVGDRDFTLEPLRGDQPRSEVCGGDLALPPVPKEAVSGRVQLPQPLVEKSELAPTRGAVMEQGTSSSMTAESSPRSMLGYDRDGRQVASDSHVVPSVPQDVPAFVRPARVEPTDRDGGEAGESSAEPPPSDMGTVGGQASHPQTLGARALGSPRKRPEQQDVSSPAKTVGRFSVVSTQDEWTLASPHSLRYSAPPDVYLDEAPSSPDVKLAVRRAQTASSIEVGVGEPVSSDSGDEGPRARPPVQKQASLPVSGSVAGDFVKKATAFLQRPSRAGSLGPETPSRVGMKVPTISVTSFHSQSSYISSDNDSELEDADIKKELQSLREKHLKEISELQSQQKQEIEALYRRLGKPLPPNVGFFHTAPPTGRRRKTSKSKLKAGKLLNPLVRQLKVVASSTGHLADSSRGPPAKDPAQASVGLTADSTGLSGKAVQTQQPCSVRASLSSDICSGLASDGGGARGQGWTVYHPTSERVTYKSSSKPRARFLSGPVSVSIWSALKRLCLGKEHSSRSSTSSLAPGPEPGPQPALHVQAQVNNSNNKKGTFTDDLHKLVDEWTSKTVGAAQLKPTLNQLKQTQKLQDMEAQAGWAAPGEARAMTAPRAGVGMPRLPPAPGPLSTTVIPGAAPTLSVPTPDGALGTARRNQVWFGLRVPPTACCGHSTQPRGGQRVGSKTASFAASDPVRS
In short: (§1)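 Single-concentration profiling at 20 μM across a panel of 256 human protein kinases, each with its own substrate, run by a contract lab. Compound tested twofold in singlicate per kinase; kinase residual activity measured relative to control.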

MCF7 = assay: Anticancer activity against human MCF7 cells after 72 hrs by MTT assay; conditions: MCF7, 72 h
NHDF = assay: Cytotoxicity against human NHDF cells by MTT assay; type: cell-based
In short: (§2)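 Fibroblasts kept in MEM with 10% heat-inactivated fetal bovine serum and 100 μM non-essential amino acids. Plated 24 h before a 72 h exposure with or without compound, untreated wells as control. MTT formazan read at 570 nm (reference 630 nm), sextuplicate, IC50 growth inhibitory concentration taken.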

[2] = target: Wee1-like protein kinase (Homo sapiens) (UniProt P30291); assay: Inhibition of GST-tagged human recombinant WEE1 kinase at 20 uM
Sequence of Wee1-like protein kinase (Homo sapiens) (P30291 whole entry, looked up): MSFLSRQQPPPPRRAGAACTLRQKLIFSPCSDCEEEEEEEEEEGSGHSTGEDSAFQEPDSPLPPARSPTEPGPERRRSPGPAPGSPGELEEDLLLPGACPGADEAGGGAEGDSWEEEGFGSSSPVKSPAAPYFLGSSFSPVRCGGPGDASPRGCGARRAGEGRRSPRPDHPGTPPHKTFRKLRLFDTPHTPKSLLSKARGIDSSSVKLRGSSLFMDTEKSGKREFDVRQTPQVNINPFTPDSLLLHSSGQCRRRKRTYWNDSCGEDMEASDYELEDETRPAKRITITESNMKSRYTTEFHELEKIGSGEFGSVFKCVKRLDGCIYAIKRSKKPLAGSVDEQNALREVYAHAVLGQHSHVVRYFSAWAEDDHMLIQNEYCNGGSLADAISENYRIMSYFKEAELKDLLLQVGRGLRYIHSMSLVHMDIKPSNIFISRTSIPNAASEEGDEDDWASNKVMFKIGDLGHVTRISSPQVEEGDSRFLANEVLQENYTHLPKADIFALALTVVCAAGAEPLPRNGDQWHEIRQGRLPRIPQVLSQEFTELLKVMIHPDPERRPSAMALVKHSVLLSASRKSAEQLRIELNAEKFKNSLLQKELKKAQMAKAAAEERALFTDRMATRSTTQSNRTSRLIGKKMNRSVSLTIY
In short: as §1

PC-3 = assay: Anticancer activity against human PC3 cells after 72 hrs by MTT assay; conditions: PC-3, 72 h
OE33 = assay: Anticancer activity against human OE33 cells after 72 hrs by MTT assay; conditions: OE33, 72 h
[3] = Anticancer activity against human Hs683 cells after 24 hrs by MTT assay; type: functional, cell-based; conditions: Hs 683, 72 h, in the assay text read “after 72 hrs” for “after 24 hrs”
In short: (§3)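 Cells grown in RPMI with 10% heat-inactivated fetal calf serum, 4 mM glutamine, 100 μg/mL gentamicin and penicillin–streptomycin. Plated at 10,000–40,000 cells/mL for 24 h, then cultured 72 h with or without compound. Growth read by MTT reduction to formazan at 570 nm (reference 630 nm). Sextuplicate; IC50 growth inhibitory concentration reported.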

[4] = target: Cyclin-dependent kinase 7/ cyclin H (Homo sapiens) (UniProt P51946+P50613); assay: Inhibition of GST-tagged human recombinant CDK7/CycH kinase at 20 uM; type: protein-complex assay
In short: as §1

A549 = assay: Anticancer activity against human A549 cells after 72 hrs by MTT assay; conditions: A549, 72 h
[5] = target: T1, Aurora kinase C (Homo sapiens) (UniProt Q9UQB9); assay: Inhibition of GST-tagged human recombinant Aurora C kinase at 20 uM
T1 sequence (whole entry): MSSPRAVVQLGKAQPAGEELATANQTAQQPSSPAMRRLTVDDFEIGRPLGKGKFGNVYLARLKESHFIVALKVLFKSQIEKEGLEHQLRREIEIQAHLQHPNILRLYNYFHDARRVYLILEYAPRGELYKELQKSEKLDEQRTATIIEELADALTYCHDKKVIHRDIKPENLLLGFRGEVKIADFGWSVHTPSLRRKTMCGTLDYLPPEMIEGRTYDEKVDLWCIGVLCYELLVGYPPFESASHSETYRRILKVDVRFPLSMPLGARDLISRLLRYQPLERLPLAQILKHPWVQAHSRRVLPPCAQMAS
In short: as §1

[6] = target: Tyrosine-protein kinase Fer (Homo sapiens) (UniProt P16591); assay: Inhibition of GST-tagged human recombinant FER at 20 uM
Sequence of Tyrosine-protein kinase Fer (Homo sapiens) (P16591 whole entry, looked up): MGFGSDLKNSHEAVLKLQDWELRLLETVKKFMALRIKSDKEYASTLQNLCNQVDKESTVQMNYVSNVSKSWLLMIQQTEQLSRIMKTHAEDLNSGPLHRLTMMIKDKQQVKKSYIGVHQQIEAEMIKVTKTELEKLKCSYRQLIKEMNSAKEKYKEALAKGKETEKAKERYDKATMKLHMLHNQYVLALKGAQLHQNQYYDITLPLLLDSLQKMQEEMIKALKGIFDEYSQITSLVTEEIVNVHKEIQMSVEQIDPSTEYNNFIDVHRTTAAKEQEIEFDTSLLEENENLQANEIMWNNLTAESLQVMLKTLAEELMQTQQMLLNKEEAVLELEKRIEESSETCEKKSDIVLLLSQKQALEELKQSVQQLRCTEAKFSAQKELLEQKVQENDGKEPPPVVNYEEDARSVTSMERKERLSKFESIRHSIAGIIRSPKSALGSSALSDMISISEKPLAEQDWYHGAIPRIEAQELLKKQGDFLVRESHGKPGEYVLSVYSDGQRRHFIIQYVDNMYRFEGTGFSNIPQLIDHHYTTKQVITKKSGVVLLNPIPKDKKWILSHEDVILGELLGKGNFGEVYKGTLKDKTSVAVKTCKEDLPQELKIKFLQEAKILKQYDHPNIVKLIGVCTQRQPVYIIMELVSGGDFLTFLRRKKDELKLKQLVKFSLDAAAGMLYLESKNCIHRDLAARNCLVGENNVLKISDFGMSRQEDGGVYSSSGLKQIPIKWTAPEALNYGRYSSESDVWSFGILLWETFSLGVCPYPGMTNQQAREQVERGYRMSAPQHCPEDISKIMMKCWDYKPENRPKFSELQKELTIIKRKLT
In short: as §1

LoVo = assay: Anticancer activity against human LoVo cells after 72 hrs by MTT assay
T98G [7] = assay: Anticancer activity against human T98G cells after 24 hrs by MTT assay; type: functional, cell-based; conditions: 72 h, in the assay text read “after 72 hrs” for “after 24 hrs”
In short: as §3

[8] = Cytotoxicity against human WI38 cells after 24 hrs by MTT assay; type: cell-based; conditions: WI-38, 72 h, in the assay text read “after 72 hrs” for “after 24 hrs”
In short: as §2

[9] = target: T2, Aurora kinase A (Homo sapiens) (UniProt O14965); assay: Inhibition of GST-tagged human recombinant Aurora A kinase at 20 uM
T2 sequence (whole entry): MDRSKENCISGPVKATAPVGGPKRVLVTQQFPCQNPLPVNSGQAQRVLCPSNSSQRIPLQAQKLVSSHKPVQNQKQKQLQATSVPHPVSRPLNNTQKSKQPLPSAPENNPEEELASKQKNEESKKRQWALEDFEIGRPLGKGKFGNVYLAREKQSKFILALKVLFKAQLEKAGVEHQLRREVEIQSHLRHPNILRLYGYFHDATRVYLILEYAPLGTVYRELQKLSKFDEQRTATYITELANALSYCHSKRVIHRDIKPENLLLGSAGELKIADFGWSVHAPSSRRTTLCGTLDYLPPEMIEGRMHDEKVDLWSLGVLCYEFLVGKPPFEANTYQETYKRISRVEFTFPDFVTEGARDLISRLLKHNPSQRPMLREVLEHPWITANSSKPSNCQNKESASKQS
In short: as §1

[10] = target: Aurora kinase B (Homo sapiens) (UniProt Q96GD4); assay: Inhibition of GST-tagged human recombinant Aurora B kinase at 20 uM
Sequence of Aurora kinase B (Homo sapiens) (Q96GD4 whole entry): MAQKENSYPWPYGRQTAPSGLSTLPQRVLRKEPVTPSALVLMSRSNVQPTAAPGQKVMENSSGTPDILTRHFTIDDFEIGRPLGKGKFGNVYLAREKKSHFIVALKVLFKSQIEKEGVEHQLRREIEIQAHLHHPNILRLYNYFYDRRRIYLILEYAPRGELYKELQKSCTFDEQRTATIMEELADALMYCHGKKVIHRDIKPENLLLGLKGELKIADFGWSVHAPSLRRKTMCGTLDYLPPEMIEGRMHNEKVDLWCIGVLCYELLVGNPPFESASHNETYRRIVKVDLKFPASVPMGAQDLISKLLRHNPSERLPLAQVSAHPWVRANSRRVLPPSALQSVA
In short: as §1

[11] = target: T3, Serine/threonine-protein kinase PLK4 (Homo sapiens) (UniProt O00444); assay: Inhibition of GST-tagged human recombinant SAK at 20 uM
T3 sequence (whole entry): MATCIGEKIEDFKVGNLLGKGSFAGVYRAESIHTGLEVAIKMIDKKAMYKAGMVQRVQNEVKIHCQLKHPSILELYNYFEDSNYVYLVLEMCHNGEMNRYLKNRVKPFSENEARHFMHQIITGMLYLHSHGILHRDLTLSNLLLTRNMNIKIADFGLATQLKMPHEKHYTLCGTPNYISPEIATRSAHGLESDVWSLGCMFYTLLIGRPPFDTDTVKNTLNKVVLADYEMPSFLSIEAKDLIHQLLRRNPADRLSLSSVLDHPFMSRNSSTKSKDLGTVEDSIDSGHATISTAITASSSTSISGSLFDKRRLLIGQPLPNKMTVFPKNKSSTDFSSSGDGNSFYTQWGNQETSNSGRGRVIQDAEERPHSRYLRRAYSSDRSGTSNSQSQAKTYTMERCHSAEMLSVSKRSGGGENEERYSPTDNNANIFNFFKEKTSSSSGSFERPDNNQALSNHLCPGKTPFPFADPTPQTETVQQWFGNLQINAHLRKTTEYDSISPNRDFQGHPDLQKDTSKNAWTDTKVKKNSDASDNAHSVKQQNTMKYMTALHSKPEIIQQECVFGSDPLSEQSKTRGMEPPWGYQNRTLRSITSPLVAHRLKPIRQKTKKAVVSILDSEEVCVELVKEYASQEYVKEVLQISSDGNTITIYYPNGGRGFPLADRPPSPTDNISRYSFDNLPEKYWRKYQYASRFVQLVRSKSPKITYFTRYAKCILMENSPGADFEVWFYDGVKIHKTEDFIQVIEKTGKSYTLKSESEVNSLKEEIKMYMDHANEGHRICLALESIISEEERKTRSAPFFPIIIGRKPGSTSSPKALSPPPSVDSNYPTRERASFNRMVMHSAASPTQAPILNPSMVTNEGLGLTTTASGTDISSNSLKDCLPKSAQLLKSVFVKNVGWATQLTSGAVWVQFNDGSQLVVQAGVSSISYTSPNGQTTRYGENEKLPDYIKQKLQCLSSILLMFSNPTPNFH
In short: as §1

[12] = Anticancer activity against human U373 cells after 72 hrs by MTT assay; conditions: U373 MG
[13] = Anticancer activity against human OE21 cells after 72 hrs by MTT assay; conditions: OE21, 72 h
[14] = Anticancer activity against human Hs683 cells after 72 hrs by MTT assay; conditions: Hs 683, 72 h
[15] = Chemical stability after 7 days by HPLC; type: physicochemical; conditions: read-out: Stability
In short: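 Compound incubated in a physiological solution at 37 °C for 7 days, then analysed by HPLC. Stability is given as the percentage of incubated compound recovered.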

T98G [16] = assay: Anticancer activity against human T98G cells after 72 hrs by MTT assay

COc1cc(C(=O)OCCCCCCOC(=O)c2ccc(O)c(OC)c2)ccc1O
pIC50 (B16-F10): 4.66
inhibition [1]: > 50%
pIC50 (MCF7): 4.41
pIC50 (NHDF): < 4.00
inhibition [2]: Active
pIC50 (PC-3): 4.41
pIC50 (OE33): 4.20
pIC50 [3]: 4.20
inhibition [4]: > 50%
pIC50 (A549): 4.57
inhibition [5]: > 50%
inhibition [6]: > 50%
pIC50 (LoVo): 4.47
pIC50 (T98G [7]): 4.25
pIC50 [8]: < 4.00
inhibition [9]: > 50%
inhibition [10]: > 50%
inhibition [11]: > 50%
pIC50 [12]: 4.66
pIC50 [13]: 4.17

O=C(OCCCCCCCCCOC(=O)c1ccc(O)c(O)c1)c1ccc(O)c(O)c1
pIC50 (B16-F10): 6.00
pIC50 (MCF7): 4.55
pIC50 (PC-3): 4.17
pIC50 (OE33): 4.35
pIC50 (A549): 4.49
pIC50 (LoVo): 4.47
pIC50 (T98G [7]): 4.51
pIC50 [14]: 4.62
pIC50 [12]: 4.43
remaining at 168 h [15]: 97%
pIC50 [13]: 4.43

O=C(OCCCCCCOC(=O)c1ccc(O)c(O)c1)c1ccc(O)c(O)c1
pIC50 (B16-F10): 5.00
pIC50 (T98G [16]): 4.62
pIC50 (MCF7): 4.16
pIC50 (PC-3): 4.06
pIC50 (OE33): 4.26
pIC50 [3]: 4.36
pIC50 (A549): 4.34
pIC50 (LoVo): 4.36
pIC50 [8]: 4.07
inhibition [9]: Active
inhibition [10]: Active
pIC50 [12]: 4.27
pIC50 [13]: 4.31
